Shown are actives, neighbours in structure and some others; about 1.8% of the full set was active somewhere.
CXCR6 block: blocks human CXCR6 beta-arrestin recruitment. O00574. CHO-K1 PathHunter CXCR6 beta-arrestin, luminescence. inhibition, % at 20 µM. 360,000 tested, 0.36% active; in the data active means inhibition above about 34%, passing the limit was not always enough;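 further: antagonist mode with CXCL16 agonist at 10 nM final; 0% = 10 nM CXCL16 with DMSO and 100% = unstimulated wells without agonist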
APJ antag: antagonists of human APJ apelin receptor; inhibition, % at 20 µM; AID 2521; 330,000 tested, 0.32% active; CHO-K1 APJ beta-arrestin complementation, luminescence;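 active means inhibition above about 40% at 20 µM, limit read from the data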;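 further: cells challenged with 10 nM apelin-13 agonist together with compound; plate controls were apelin-13 plus DMSO wells for no effect and DMSO wells lacking apelin-13 for full effect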
Target sequence (P35414 whole entry, looked up): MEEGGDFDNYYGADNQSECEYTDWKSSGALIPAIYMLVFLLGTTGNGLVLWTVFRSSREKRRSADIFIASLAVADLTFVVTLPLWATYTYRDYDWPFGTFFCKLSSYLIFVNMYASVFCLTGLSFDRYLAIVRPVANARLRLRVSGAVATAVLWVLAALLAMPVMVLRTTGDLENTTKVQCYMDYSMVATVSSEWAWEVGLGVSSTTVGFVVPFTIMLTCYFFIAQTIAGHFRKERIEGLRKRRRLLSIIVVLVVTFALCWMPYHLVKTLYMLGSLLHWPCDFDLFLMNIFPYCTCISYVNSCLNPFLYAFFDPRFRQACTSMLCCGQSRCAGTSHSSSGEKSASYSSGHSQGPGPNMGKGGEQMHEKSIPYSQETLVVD
EBI2 antag: antagonists of human EBI2 receptor. EBI2 beta-arrestin recruitment, luminescence, 7a,25-OHC stimulated. inhibition, % at 5 µM. 360,000 tested, 0.81% active; in the data active means inhibition above about 38%;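 further: enzyme fragment complementation signal reports receptor beta-arrestin coupling in cells; 0% = agonist plus DMSO wells and 100% = wells without agonist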
CCR6 antag: CCR6 (human) receptor antagonism; P51684; CHO-K1 CCR6 PathHunter beta-arrestin, luminescence, CCL20-stimulated; inhibition, % at 20 µM; 340,000 tested, 0.49% active;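 active means compounds whose inhibition of the agonist-driven luminescence signal at 20 µM reaches about 50%, limit read from the data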;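 further: cells stimulated with CCL20 at 14 nM final; plate controls were DMSO with CCL20 for no effect and DMSO without agonist for full effect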
Beta2AR agonist: human beta-2 adrenergic receptor agonism by FAP. P07550. Am2.2-beta2AR cells, FAP receptor internalization, flow cytometry. response, % (concentration not given with the values). 340,000 tested, 0.43% active;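 active means response above a set limit, near 3 SD of response in nonfluorescent compounds, cut at about 42% in these data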
APJ agonist: activates the human apelin receptor APJ. CHO-K1 APJ PathHunter beta-arrestin, luminescence; 0% DMSO wells, 100% apelin. 330,000 tested, 0.11% active. AID 2520. activation, % at 20 µM. P35414;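 active means activation more than six SD over the plate average, tested at 20 µM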;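 further: 0% = DMSO alone and 100% = apelin-13 at 10 nM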
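Test system – PathHunter CHO-K1 APJ (AGTRL-1) beta-arrestin reporter cells · Input – 1000 cells/well · Compound – single test compound dose, 20 µM final, 1% DMSO · Times – compound stimulation 90 min at 25 °C, detection 60 min · Technique – beta-gal luminescence · Read-out basis – APJ–arrestin association signal · Control set – negative DMSO alone, positive Apelin-13 at 10 nM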
EBI2 conf: confirmation of human EBI2 receptor antagonists. shares compounds with EBI2 antag. EBI2 beta-arrestin luminescence, 7a,25-OHC antagonism. inhibition, % at 5 µM. 2,400 tested, 29% active. AID 651997;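 active means inhibition of at least 50%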
EBI2 agonist: counter-screen for EBI2 antagonists: EBI2 agonist activity; shares compounds with EBI2 antag; EBI2-expressing cells, agonist mode, luminescence, 60 min; 0% vehicle, 100% 7α,25-dihydroxycholesterol control; activation, % at 5 µM; 2,400 tested, under 10 active; AID 652000;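 active means activation of at least 50%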
bGal cs: inhibits E. coli beta-galactosidase, counter-screen for EBI2 antagonists; AID 652176; purified beta-galactosidase, luminescent Galacton Star, 15 min; 2,400 tested, 1% active; shares compounds with EBI2 antag; inhibition, % at 5 µM;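 active means replicate-average signal at least 3 plate SD below neutral wells, shown as high inhibition, flagging enzyme-inhibiting false positives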;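 further: 0% = DMSO wells with enzyme and 100% = wells lacking enzyme; higher means stronger loss of beta-gal luminescence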
* = called active by the depositor; . = no result given.

SMILES	CXCR6 block	APJ antag	EBI2 antag	CCR6 antag	Beta2AR agonist	APJ agonist	EBI2 conf	EBI2 agonist	bGal cs
O=C1Nc2ccccc2C(=O)N(C2CCCC2)C1C(=O)NC1CC1 (configuration not stated)	.	.	1	.	.	.	.	.	.
CCOc1cc(C=NN2CCCCCC2)ccc1O	-23	.	-3	-11	1	.	.	.	.
O=C(c1cc2cc(Br)ccc2o1)N1CCN(c2ccccc2)CC1	-7	10	53*	8	-5	-3	37	1	8
N#Cc1nc(COc2ccc(F)cc2)oc1N1CCC(Cc2ccccc2)CC1	10	14	60*	11	0	-3	14	0	0
CCC(C)(C)c1ccc(OCCCC[n+]2ccc(C)cc2)c(C(C)(C)CC)c1	.	13	.	-3	.	-3	.	.	.
Cc1ccc2oc(=O)c3cnn(CC(=O)N4CCCc5ccccc54)c3c2c1	7	6	53*	4	15	-1	22	0	-14
O=C(c1ccc(Cl)c(Cl)c1)N1CCN(Cc2ccc3c(c2)OCO3)CC1	-1	4	57*	12	-4	-2	48	0	-20
Cc1occc1-c1nnc(SCC(=O)NCCc2ccccc2)n1Cc1ccccc1	7	-3	90*	7	-5	-2	78*	1	6
Cc1cc(C)c(S(=O)(=O)N2CCN(C(=O)c3ccc(-n4nc(C)c(Cl)c4C)cc3)CC2)c(C)c1	3	.	94*	4	2	.	68*	0	-11
CCOC(=O)C1CCN(CC(=O)Nc2cc(C)nn2-c2nc3ccccc3s2)CC1	12	8	55*	4	6	-3	22	1	-9
OC(c1ccc(Cl)c(F)c1)c1ncc(-c2cccc(C(F)(F)F)c2)[nH]1 (configuration not stated)	-13	.	9	.	.	.	.	.	.
O=[N+]([O-])c1ccccc1N=Nc1ccc(O)cc1O	36	.	5	50	.	.	.	.	.
O=C(COC(=O)c1cccc(-n2cnnn2)c1)c1ccc(F)c(F)c1	0	.	-2	.	.	.	.	.	.
O=C(COc1ccc(Br)cc1)N1CCc2ccccc2C1	4	2	58*	17	-5	2	73*	-1	7
Cc1ccc2[nH]c(C(=O)N3CCCC(Nc4ccc(F)cc4)C3)cc2c1 (configuration not stated)	-8	-5	24	7	4	-3	.	.	.
O=C(c1cc2ccccc2o1)N1CCN(C/C=C/c2ccccc2)CC1	-4	-7	86*	8	-2	-4	59*	0	-10
O=C(NC1CCCC1)C(c1ccco1)N1CCC(O)(c2ccc(Cl)cc2)CC1 (configuration not stated)	.	.	12	.	.	.	.	.	.
Clc1cccc(-c2nnc(SC/C=C/c3ccccc3)n2Cc2ccco2)c1	12	7	45*	16	0	-6	35	-1	4
CCN(CC)C(=O)c1ccc(-c2ccccc2)cc1	-3	-8	12	5	1	-3	.	.	.
CSc1ccc(/C=C/C(=O)c2ccc(NC(C)=O)cc2)cc1	6	2	80*	10	1	-2	40	0	6
Cc1ccc(CN2CCC(c3cc(-c4ccc(Cl)cc4)n[nH]3)CC2)cc1	1	-26	65*	21	-5	2	40	2	5
O=C1N/C(=C/c2ccc(N3CCOCC3)o2)C(=O)N1c1cccc(Cl)c1	-3	29	14	39	18	-3	.	.	.
COc1ccc(C(=O)N2CCC(C(=O)O)CC2)cc1	-10	-6	-10	-18	0	-3	.	.	.
O=C(COc1ccccc1)NCC(=O)N/N=C/c1ccc(Br)cc1	-4	-3	38*	8	6	8	14	-1	-13
O=C(Nc1nnc([C@@H]2C[C@H](O)[C@@H](CO)O2)s1)NC1CCCCC1	1	.	-10	.	.	.	.	.	.
SMILES	CXCR6 block	APJ antag	EBI2 antag	CCR6 antag	Beta2AR agonist	APJ agonist	EBI2 conf	EBI2 agonist	bGal cs
Fc1ccc(/C=C\c2nccc3c2[nH]c2ccccc23)cc1	-2	-12	49*	0	8	2	29	-1	-9
O=C(CCC1CCN(C(=O)CC2=CCCCC2)CC1)NCc1ccc(F)cc1	9	.	6	.	.	.	.	.	.
C(=C\c1ccccc1)/CN1CCN(C(c2cccs2)c2nnnn2-c2ccc3c(c2)OCCO3)CC1 (configuration not stated)	8	.	72*	.	.	.	30	0	-17
Cc1cc(S(=O)(=O)N2CCCC2)ccc1OCC(=O)NC1CCCC1	-6	-3	-6	0	-1	-1	.	.	.
CCCCn1nnnc1C(c1ccccc1)N1CCN(c2cccc(C)c2C)CC1 (configuration not stated)	16	.	14	.	.	.	.	.	.
NC(=S)NN=C1CCSCC1	-4	.	0	0	9	.	.	.	.
CCOc1cc(/C=N/NC(=O)COc2nc(C)cc(COC)c2C#N)ccc1O	3	0	62*	-15	3	-2	36	2	1
O=C(COC(=O)CCc1nc2ccccc2c(=O)[nH]1)Nc1ccc(OC(F)(F)F)cc1	3	12	0	4	3	-1	.	.	.
COc1ccc(N2CCN(C(=O)c3cc(-c4ccc(F)cc4)[nH]c3C)CC2)cc1	13	-1	93*	0	-3	-1	62*	2	9
CCNC(=O)C[C@@H]1C=C[C@@H](NS(=O)(=O)c2ccc(F)cc2)[C@@H](CO)O1	.	.	-15	.	.	.	.	.	.
CN1CCN(C(=O)c2cc3sc4ccccc4c3s2)CC1	2	-12	95*	13	-3	-4	70*	-1	-12
COc1ccc(-c2csc(N(CC(C)C)C(=O)c3ccco3)n2)cc1	2	-14	44*	19	0	-3	31	-1	-13
COc1ccc(OCC(=O)N2CCN(c3nnc(-c4ccccc4)c4ccccc34)CC2)cc1	4	18	92*	0	-12	-4	80*	-1	11

Screening results as filed in PubChem.
